In series [1] the target is T1, Peroxisome proliferator-activated receptor gamma (Homo sapiens, UniProt P37231).
T1 sequence (P37231 whole entry): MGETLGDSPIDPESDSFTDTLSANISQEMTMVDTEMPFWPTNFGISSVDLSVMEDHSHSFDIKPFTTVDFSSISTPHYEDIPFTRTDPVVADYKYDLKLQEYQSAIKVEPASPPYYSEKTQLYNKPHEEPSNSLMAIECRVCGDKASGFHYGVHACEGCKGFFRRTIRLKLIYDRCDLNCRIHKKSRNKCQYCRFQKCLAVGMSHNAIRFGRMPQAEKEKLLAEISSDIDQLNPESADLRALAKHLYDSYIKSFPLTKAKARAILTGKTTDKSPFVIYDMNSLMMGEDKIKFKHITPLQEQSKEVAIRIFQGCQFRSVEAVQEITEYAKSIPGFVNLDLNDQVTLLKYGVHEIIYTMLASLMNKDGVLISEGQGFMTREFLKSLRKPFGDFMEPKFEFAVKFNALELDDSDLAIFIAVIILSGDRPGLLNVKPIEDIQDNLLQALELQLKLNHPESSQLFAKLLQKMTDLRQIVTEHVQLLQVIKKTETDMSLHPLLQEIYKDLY
Description: Inhibition of human PPARgamma receptor by ligand displacement assay.

Series [2] deals with T2, Peroxisome proliferator-activated receptor alpha (Homo sapiens, UniProt Q07869).
T2 sequence (Q07869 whole entry): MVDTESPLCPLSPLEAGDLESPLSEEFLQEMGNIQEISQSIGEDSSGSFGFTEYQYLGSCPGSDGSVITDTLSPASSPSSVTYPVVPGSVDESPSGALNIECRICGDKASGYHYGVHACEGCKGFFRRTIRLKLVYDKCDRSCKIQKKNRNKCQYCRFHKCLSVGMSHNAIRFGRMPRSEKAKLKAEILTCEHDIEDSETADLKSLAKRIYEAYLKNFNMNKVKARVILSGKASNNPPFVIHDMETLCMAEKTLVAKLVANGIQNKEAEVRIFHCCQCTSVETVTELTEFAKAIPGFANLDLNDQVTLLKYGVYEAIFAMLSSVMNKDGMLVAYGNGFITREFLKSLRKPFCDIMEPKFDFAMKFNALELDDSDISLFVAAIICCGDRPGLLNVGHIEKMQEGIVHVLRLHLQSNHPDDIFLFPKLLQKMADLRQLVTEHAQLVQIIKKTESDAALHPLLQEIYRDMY
Description: Displacement of [3H]GW2433 from human PPARalpha receptor by ligand displacement assay. Background: Displacement assays read how much labelled ligand stays bound in the presence of the test substance.

In series [3] the target is T3, Peroxisome proliferator-activated receptor delta (Homo sapiens, UniProt Q03181).
T3 sequence (Q03181 whole entry): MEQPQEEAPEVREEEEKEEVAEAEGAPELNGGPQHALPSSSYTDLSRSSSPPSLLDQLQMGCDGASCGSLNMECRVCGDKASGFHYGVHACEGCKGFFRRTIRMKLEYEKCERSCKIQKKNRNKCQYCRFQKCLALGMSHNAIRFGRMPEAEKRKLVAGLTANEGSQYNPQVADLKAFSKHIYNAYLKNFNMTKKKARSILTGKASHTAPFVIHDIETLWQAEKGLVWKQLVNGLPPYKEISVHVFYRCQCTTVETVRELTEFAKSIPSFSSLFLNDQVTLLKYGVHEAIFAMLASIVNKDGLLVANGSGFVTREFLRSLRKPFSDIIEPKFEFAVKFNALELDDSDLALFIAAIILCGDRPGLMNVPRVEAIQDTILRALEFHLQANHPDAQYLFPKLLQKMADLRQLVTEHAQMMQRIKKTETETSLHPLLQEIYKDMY
In words: Inhibition of human PPARdelta receptor by ligand displacement assay.

In series [4] the target is T3, Peroxisome proliferator-activated receptor delta.
A short description of series [5]: Clearance in C57BL/6 mouse at 0.5 mg/kg, iv. The class given is ADME, organism-based. On the set-up: dose 0.5 mg/kg, route intravenous. Conditions: in vivo. In short, it runs like this:
(§1)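 Male C57BL/6 mice were dosed intravenously at 0.5 mg/kg and orally at 10 mg/kg. Clearance and Vss were taken from the iv arm. Cmax, AUCinf, half-life and oral bioavailability were taken from the oral arm. Values are given as mean ± deviation.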

In the next series the test system is DLD-1. Description: Antiproliferative against human DLD1 cells at 10 uM. The class given is functional, cell-based. The gist of the method:
(§2)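 Colorectal lines (SW480, HCT116, DLD1, RKO) and non-colorectal lines (A549, HEK293) were incubated with compound for 3 days at concentrations up to 10 μM. Proliferation was compared with DMSO vehicle. Staurosporine and actinomycin D served as positive controls.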

For a further series, the system named is HEK293. Description: Antiproliferative against human HEK293 cells at 10 uM. Type of series: functional, cell-based. In short, it runs like this: as §2
A further series relates to SW480. In words: Antiproliferative against human SW480 cells at 10 uM. Type of series: functional, cell-based. The gist of the method: as §2
The species entered for series [6] is Homo sapiens. In words: Inhibition of against 2-(4-((2-(3-fluoro-4-(trifluoromethyl)phenyl)-4-methylthiazol-5-yl)methylthio)-2-methylphenoxy)acetic acid-induced CPT1a gene expression in human skeletal muscle cell at 10 to 10000 nM. Type of series: functional. The gist of the method: (§3)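 Human skeletal muscle cells were stimulated with PPARδ agonist to induce transcription of the target genes CPT1a and PDK4. Compound was co-tested at various doses, and antagonism of the agonist-stimulated expression was read out.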

The species entered for series [7] is Homo sapiens. Description: Inhibition of PDK4 gene expression in human skeletal muscle cell at 10 to 10000 nM. The class given is functional. In short, it runs like this: (§4)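 Human skeletal muscle cells were treated with compound at various doses without added agonist. Basal CPT1a and PDK4 transcript expression was assessed.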
For series [8], the species on record is Homo sapiens. Description: Inhibition of CPT1a gene expression in human skeletal muscle cell at 10 to 10000 nM. Type of series: functional. The gist of the method: as §4
Series [9] can be described thus: Oral bioavailability in C57BL/6 mouse at 10 mg/kg. Type of series: ADME, organism-based. Conditions: in vivo. The gist of the method: as §1
The nature of series [10]: Volume of distribution at steady state in C57BL/6 mouse at 0.5 mg/kg, iv. The class given is ADME, organism-based. On the set-up: dose 0.5 mg/kg, route intravenous. Conditions: in vivo, read-out: Vdss. The gist of the method: as §1
Series [11] is filed under the species Homo sapiens. Description: Inhibition of against 2-(4-((2-(3-fluoro-4-(trifluoromethyl)phenyl)-4-methylthiazol-5-yl)methylthio)-2-methylphenoxy)acetic acid-induced PDK4 gene expression in human skeletal muscle cell at 10 to 10000 nM. The class given is functional. In short, it runs like this: as §3
Another series has as its system A549. In words: Antiproliferative against human A549 cells at 10 uM. Type of series: functional, cell-based. The gist of the method:
as §2

Another series has as its system HCT-116. In words: Antiproliferative against human HCT116 cells at 10 uM. Type of series: functional, cell-based. In short, it runs like this: as §2
Series [12] in a line: Half life in C57BL/6 mouse at 10 mg/kg, po. Type of series: ADME, organism-based. As to conditions: in vivo. On the set-up: dose 10 mg/kg, route oral. In short, it runs like this: as §1
The next series deals with RKO. In words: Antiproliferative against human RKO cells at 10 uM. Type of series: functional, cell-based. In short, it runs like this:
as §2

Series [13] is described as follows: Cmax in C57BL/6 mouse at 10 mg/kg, po. Type of series: ADME, organism-based. Also on record: dose 10 mg/kg, route oral. Conditions: in vivo. In short, it runs like this: as §1
Series [14] in a line: AUC (0 to infinity) in C57BL/6 mouse at 10 mg/kg, po. As to conditions: plasma. The class given is ADME, organism-based. Also on record: dose 10 mg/kg, route oral, time infinity. In short, it runs like this:
as §1

Active and inactive are the calls of the source. No cut-off for these calls is given here. Where only a bound is given, the exact number is not on record here.

On to `COC(=O)c1sccc1S(=O)(=O)Nc1ccc(Nc2ccccc2)cc1OC`, for which the IC50 in series [1] and in series [2] was more than 10 µM throughout.

Regarding `O=C(NCCS(=O)(=O)c1ccc(C(F)(F)F)cn1)c1ccc(-c2ccccc2)cc1`, the half-maximal inhibitory concentration (IC50) (usually the concentration needed to halve the response being measured) was 0.2 µM in [3], more than 10 µM in [1] and 0.251 µM in series [4].

As for `O=C(NCCS(=O)(=O)c1ccccn1)c1ccc(Cl)cc1`, the IC50 in [3], in [1] and in [2] was more than 10 µM each time.

For the compound `CC(C)Cc1ccc(C(=O)NCCS(=O)(=O)c2ccc(C(F)(F)F)cn2)cc1`, the IC50 in series [3] was 0.316 µM; in series [1] it was more than 10 µM; in [4] it was 0.2 µM; in [2] it was more than 10 µM.

Consider `O=C(NCCS(=O)(=O)c1ccc(C(F)(F)F)cn1)c1ccc(Cl)c(Br)c1`, for which the IC50 in series [3] was 0.126 µM; in series [1], more than 10 µM; in series [4], 0.251 µM; in series [2] it was more than 10 µM.

Regarding `Cc1ccc(S(=O)(=O)CCNC(=O)c2ccc(Cl)cc2)nc1`, the IC50 in series [3], in series [1] and in [2] was more than 10 µM throughout.

With `O=C(NCCCS(=O)(=O)c1ccc(C(F)(F)F)cn1)c1ccc(Cl)cc1`, the IC50 in [3], in [1] and in [2] was more than 10 µM each time.

For the compound `O=C(NCCS(=O)(=O)c1ccc(C(F)(F)F)cn1)c1ccc(OC(F)(F)F)cc1`, the IC50 in [3] is 0.1 µM; in series [1], more than 10 µM; in series [2], more than 10 µM.

`Cc1cc(C(=O)NCCS(=O)(=O)c2ccc(C(F)(F)F)cn2)ccc1Cl`: the IC50 is 0.126 µM in series [3], more than 10 µM in [1], 0.251 µM in series [4] and more than 10 µM in series [2].

On to `O=C(NCCCS(=O)(=O)c1ccc(C(F)(F)F)cn1)c1ccc(OC(F)(F)F)cc1`, for which the IC50 was 1.26 µM in series [3], more than 10 µM in series [1] and more than 10 µM in [2].

With `O=C(NCCS(=O)(=O)c1ccc(C(F)(F)F)cn1)c1ccc(Cl)cc1Cl`, the IC50 is 0.158 µM in series [3], more than 10 µM in series [1], 0.2 µM in series [4] and more than 10 µM in [2].

With `O=C(NCCS(=O)(=O)c1ccc(C(F)(F)F)cn1)c1ccc(Br)cc1F`, the IC50 in series [3] is 0.0501 µM; in series [1] it was more than 10 µM; in [4] it was 0.0794 µM; in series [2] it was more than 10 µM.

In the case of `O=C(NCCS(=O)(=O)c1ccc(C(F)(F)F)cn1)c1ccc(C2CCCCC2)cc1`, the results for the IC50 in series [3], in series [1] and in [2] were 1 µM, more than 10 µM and more than 10 µM, respectively.

For `O=C(NCCS(=O)(=O)c1ccc(C(F)(F)F)cn1)c1ccc(Cl)cc1`, the IC50 in [3] was 0.2 µM; in [1], more than 10 µM; in series [4] it was 0.126 µM; in series [2], more than 10 µM. In addition, the clearance – broadly, a measure of how efficiently the substance is removed, as volume per time – in series [5] stood at 39 mL/min/kg. Moreover, the result in the series on DLD-1, in the series on HEK293, in the series on SW480, in the series listed under Homo sapiens [7], with A549 and with HCT-116 was inactive. Further, the outcome in the series with RKO was inactive. In addition, the outcome in the series listed under Homo sapiens [6], in the series filed under Homo sapiens [8] and in the series listed under Homo sapiens [11] was Active. The bioavailability (as a rule, dose-corrected exposure relative to a reference, in per cent) in series [9] was found to be 77%. Further, the Vd in series [10] amounted to 1.7 L/kg. Moreover, in [12], the half-life (usually the time in which the quantity being followed falls by half) is 2.7 h. The peak level in series [13] (Cmax) was 881 ng/mL. Further, in [14], the AUC(0-inf) (commonly the area under the concentration-time curve extrapolated to infinity) was 3340 ng·h/mL.

The record behind these values is ChEMBL document CHEMBL1157541, “Identification and characterization of 4-chloro-N-(2-{[5-trifluoromethyl)-2-pyridyl]sulfonyl}ethyl)benzamide (GSK3787), a selective and irreversible peroxisome proliferator-activated receptor delta (PPARdelta) antagonist” (J Med Chem, 2010).
